Assays:
[1] = Compound was evaluated for its acute toxicity in rat; type: organism-based; conditions: in vivo
Outline: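 Male Wistar rats (200–250 g), 50 per substance, given single ip doses at five dose levels with 10 rats per dose. Deaths were followed for up to 14 days. LD50 was estimated by the Weil method, with 95% confidence limits.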

[2] = system: Rattus norvegicus; experiment: Dopaminergic activity, ability to lower serum prolactin levels after intraperitoneal administration of compound (34.7 mg/kg); type: functional, organism-based
Outline: (§1)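 Adult male Wistar rats (250–300 g) were caged singly with food and water ad libitum. Each rat got reserpine pretreatment, 2.5 mg/rat ip (2.5 mg/mL), 18 h before the drug. Drugs were dissolved in distilled water at 1 mL/kg ip; saline controls were run. Serum (100 µL, duplicate) was assayed by NIADDK prolactin RIA, expressed as ng RP3/mL. Results were given as % inhibition versus controls, mean ± standard error, 5–10 rats/group.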

[3] = system: Rattus norvegicus; experiment: Compound was tested for inhibiting prolactin release at the 103.3 mg/kg dose levels; type: functional; outline: as §1
[4] = system: Rattus norvegicus; experiment: Dopaminergic activity, ability to lower serum prolactin levels after intraperitoneal administration of compound (103.3 mg/kg); type: functional, organism-based; outline: as §1
[5] = system: Rattus norvegicus; experiment: Compound was tested for inhibiting prolactin release at the 0.0456 mg/kg dose levels; type: functional; outline: as §1
[6] = system: Rattus norvegicus; experiment: Compound was tested for inhibiting prolactin release at the 0.456 mg/kg dose levels; type: functional; outline: as §1
[7] = system: Rattus norvegicus; experiment: Compound was tested for inhibiting prolactin release at the 4.56 mg/kg dose levels 1 hr after ip administration; type: functional; conditions: route intraperitoneal
Outline: (§2)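 Time course in reserpine-pretreated male Wistar rats (250–300 g), given reserpine 2.5 mg/rat ip 18 h before dosing. The drug was given ip in distilled water (1 mL/kg), and rats were killed 1, 3 or 6 h later, with saline controls at each time. Serum prolactin was measured by duplicate NIADDK RIA (ng RP3/mL) and reported as % inhibition versus controls, mean ± standard error, 6–10 rats/group.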

[8] = system: Rattus norvegicus; experiment: Compound was tested for inhibiting prolactin release at the 4.56 mg/kg dose levels 3h after ip administration; type: functional; conditions: route intraperitoneal; outline: as §2
[9] = system: Rattus norvegicus; experiment: Compound was tested for inhibiting prolactin release at the 4.56 mg/kg dose levels 6 hr after ip administration; type: functional; conditions: route intraperitoneal; outline: as §2
[10] = system: Rattus norvegicus; experiment: Dopaminergic activity, ability to lower serum prolactin levels 1 hr after intraperitoneal administration of compound (4.56 mg/kg); type: functional, organism-based; outline: as §2
[11] = system: Rattus norvegicus; experiment: Compound at the 4.56 mg/kg dose levels was evaluated for its ability to lower serum prolactin levels 3h after intraperitoneal administration; type: functional, organism-based; set-up: dose 4.56 mg/kg; outline: as §2
[12] = system: Rattus norvegicus; experiment: Dopaminergic activity, ability to lower serum prolactin levels after intraperitoneal administration of compound (0.0456 mg/k); type: functional, organism-based; outline: as §1
[13] = system: Rattus norvegicus; experiment: Dopaminergic activity, ability to lower serum prolactin levels after intraperitoneal administration of compound (0.456 mg/kg); type: functional, organism-based; outline: as §1
[14] = system: Rattus norvegicus; experiment: Compound at the 4.56 mg/kg dose levels was evaluated for its ability to lower serum prolactin levels 6 hr after intraperitoneal administration; type: functional, organism-based; set-up: dose 4.56 mg/kg; outline: as §2
[15] = system: Rattus norvegicus; experiment: Dopaminergic activity, ability to lower serum prolactin levels after intraperitoneal administration of compound (11.2 mg/kg) in rats; type: functional, organism-based; outline: as §1
[16] = system: Rattus norvegicus; experiment: Compound was tested for inhibiting prolactin release at the 50.0 mg/kg dose levels; type: functional; outline: as §1
[17] = system: Rattus norvegicus; experiment: Dopaminergic activity, ability to lower serum prolactin levels after intraperitoneal administration of compound (50.0 mg/kg); type: functional, organism-based; outline: as §1
[18] = system: Rattus norvegicus; experiment: Dopaminergic activity, ability to lower serum prolactin levels after intraperitoneal administration of compound (0.001 mg/kg) in rats; type: functional, organism-based; outline: as §1
[19] = system: Rattus norvegicus; experiment: Dopaminergic activity, ability to lower serum prolactin levels after intraperitoneal administration of compound (0.01 mg/kg) in rats; type: functional, organism-based; outline: as §1
[20] = system: Rattus norvegicus; experiment: Dopaminergic activity, ability to lower serum prolactin levels after intraperitoneal administration of compound (0.1 mg/kg) in rats; type: functional, organism-based; outline: as §1
[21] = system: Rattus norvegicus; experiment: Compound was tested for the percent prolactin inhibiting activity at the 0.001 mg/kg dose levels; type: functional
Outline: (§3)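 Adult male Wistar rats (250-300 g), individually caged, food and water ad libitum, pretreated ip with reserpine 2.5 mg/rat 18 h before dosing to keep prolactin high. Single ip dose in distilled water (1 mL per kg); controls received isotonic saline. Serum prolactin measured by radioimmunoassay in duplicate, 100 μL serum, as ng rat prolactin RP3/mL; % inhibition versus saline controls.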

[22] = system: Rattus norvegicus; experiment: Compound was tested for the percent prolactin inhibiting activity at the 0.01 mg/kg dose levels; type: functional; outline: as §3
[23] = system: Rattus norvegicus; experiment: Compound was tested for the percent prolactin inhibiting activity at the 0.1 mg/kg dose levels; type: functional; outline: as §3
[24] = system: Rattus norvegicus; experiment: Compound was tested for inhibiting prolactin release at 0.833 mg/kg dose levels; type: functional; outline: as §1
[25] = system: Rattus norvegicus; experiment: Compound was tested for inhibiting prolactin release at the 4.165 mg/kg dose levels; type: functional; outline: as §1
[26] = system: Rattus norvegicus; experiment: Compound was tested for inhibiting prolactin release at the 8.33 mg/kg dose levels; type: functional; outline: as §1
[27] = system: Rattus norvegicus; experiment: Dopaminergic activity, ability to lower serum prolactin levels after intraperitoneal administration of compound (4.165 mg/kg); type: functional, organism-based; outline: as §1
[28] = system: Rattus norvegicus; experiment: Dopaminergic activity, ability to lower serum prolactin levels after intraperitoneal administration of compound (8.33 mg/kg); type: functional, organism-based; outline: as §1
[29] = system: Rattus norvegicus; experiment: Dopaminergic activity, ability to lower serum prolactin levels after intraperitoneal administration of compound (0.833 mg/kg); type: functional, organism-based; outline: as §1

CCCN1CCC[C@H]2c3cccnc3CC[C@H]21
LD50 [1]: 139 mg/kg
Level [2]: 19.3 ng/mL

CCCN1CCC[C@@H]2c3cccn4cc(C)c(c34)C[C@H]21
inhibition in vivo at 103.3 mg/kg [3]: 38.9%
LD50 [1]: 413 mg/kg
Level [4]: 10.2 ng/mL

CCCN1CCC[C@@H]2c3cccnc3CC[C@H]21
inhibition in vivo at 0.0456 mg/kg [5]: 27.5%
inhibition in vivo at 0.456 mg/kg [6]: 47.3%
inhibition in vivo at 4.56 mg/kg [7]: 85%
inhibition in vivo at 4.56 mg/kg [8]: 70%
inhibition in vivo at 4.56 mg/kg [9]: 41.8%
LD50 [1]: 183 mg/kg
Level [10]: 2.5 ng/mL
Level [11]: 4.6 ng/mL
Level [12]: 12.1 ng/mL
Level [13]: 8.8 ng/mL
Level [14]: 9.6 ng/mL

Cc1cn2cccc3c2c1C[C@@H]1[C@@H]3CCCN1C
LD50 [1]: 45 mg/kg
Level [15]: 18.9 ng/mL

CN1CCC[C@H]2c3cccnc3CC[C@H]21
inhibition in vivo at 50 mg/kg [16]: 14.3%
LD50 [1]: 200 mg/kg
Level [17]: 14.3 ng/mL

CC(C)C[C@H]1C(=O)N2CCC[C@H]2[C@]2(O)O[C@](NC(=O)[C@@H]3C=C4c5cccc6[nH]c(Br)c(c56)C[C@H]4N(C)C3)(C(C)C)C(=O)N12 [BROMOCRIPTINE]
Level [18]: 12.7 ng/mL
Level [19]: 6.6 ng/mL
Level [20]: 1.6 ng/mL
inhibition in vivo at 0.001 mg/kg [21]: 23.9%
inhibition in vivo at 0.01 mg/kg [22]: 60.4%
inhibition in vivo at 0.1 mg/kg [23]: 90.4%

CCN1CCC[C@@H]2c3cccn4cc(C)c(c34)C[C@H]21
inhibition in vivo at 0.833 mg/kg [24]: 34.7%
inhibition in vivo at 4.165 mg/kg [25]: 71.3%
inhibition in vivo at 8.33 mg/kg [26]: 80.2%
LD50 [1]: 228 mg/kg
Level [27]: 4.7 ng/mL
Level [28]: 3.3 ng/mL
Level [29]: 10.9 ng/mL

Source: ChEMBL document CHEMBL1123278, “Synthesis and dopaminergic activity of trans-6-methyl-7a,8,9,10,11,11a-hexahydro-7H-pyrrolo[3,2,1-gh]- 4,7-phenanthroline and trans-1,2,3,4,4a,5,6,10b-octahydro-4,7-phenanthroline derivatives” (J Med Chem, 1986)
